Laboratory results reported in ChEMBL document CHEMBL5030548, “Blockade of GRTH/DDX25 Phosphorylation by Cyclic Peptides Provides an Avenue for Developing a Nonhormonal Male Contraceptive” (J Med Chem, 2021).
Active and inactive are the calls of the source. No cut-off for these calls is given here. Where a SMILES comes first, the peptide text is derived from it. [ ]: non-standard residue; d: D form. The star is where a group is joined. FITC = O=C1OC2(c3ccc(O)cc3Oc3cc(O)ccc32)c2ccc(NC(=S)*)cc21; 2Nal = N[C@@H](Cc1ccc2ccccc2c1)C(=O)O; AEEA = NCCOCCOCC(=O)O

Tests used:
[1] = tested on: COS-1; assay: Binding affinity to GRTH (unknown origin) expressed in COS-1 cell lysate assessed as thermostabilization of protein at 40 uM incubated for 16 hrs followed by heating at 40 to 70 degree C for 3 mins by CETSA based western blot analysis; assay type: subcellular; details: Homo sapiens
Summary of the method: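 Lysate of COS-1 cells stably carrying human GRTH-V5-His, made with protease/phosphatase inhibitor and cleared by centrifugation, then diluted in lysis buffer. Peptide added to 40 μM and rotated 16 h at 4 °C. Aliquots were heated 3 min at 40–70 °C and cooled 3 min at room temperature, then spun. Soluble non-phospho GRTH was read by western blot; 40 °C sample served as reference; n = 3.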

[2] = tested on: COS-1; assay: Inhibition of PKA-induced GRTH phosphorylation (unknown origin) expressed in COS-1 cells at 100 uM stimulated with PKA for 24 hrs followed by peptide addition and incubated overnight by Western blot analysis; assay type: cell-based; details: Homo sapiens
Summary of the method: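 Stable GRTH COS-1 cells at 0.3 × 10^6/well were transfected with PKAα catalytic subunit plasmid (3 μg/well), or with empty plasmid, and grown 24 h. Peptide was then added at 100 μM overnight at 37 °C. pGRTH was detected by western blot with phospho-specific antibody (1:1000) and normalized to β-actin; three experiments.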

[3] = Drug uptake in mouse seminiferous tubule of testis at 100 uM incubated for 16 hrs by immunofluorescence microscopic analysis; assay type: ADME, tissue-based; details: in vitro
Summary of the method: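 Seminiferous tubules from decapsulated testes of 90-day-old mice were segmented and placed in medium 199. After 4 h, 100 μM FITC-tagged peptide was added for 16 h. Tubules were PBS-washed, mounted with antifade and imaged by fluorescence microscopy.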

[4] = tested on: COS-1; assay: Inhibition of GRTH phosphorylation (unknown origin) expressed in COS-1 cells assessed as reduction in pGRTH protein level at 5 to 100 uM measured after 16 hrs by western blot analysis; assay type: cell-based; details: Homo sapiens, dose 5-100 µM
Summary of the method: (§1)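 COS-1 cells stably expressing human GRTH-V5-His at ~90% confluence. Peptides dissolved in water and given at 5, 20, 60 or 100 μM for 16 h, or at 100 μM for 4, 8, 16 or 24 h. 30 μg protein per sample was blotted with a rabbit phospho-T239-specific GRTH antibody. 61 kDa pGRTH band normalized to β-actin; three independent experiments; ANOVA with Tukey test.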

[5] = Drug uptake in cytoplasm of African green monkey COS-1 cells assessed as compound accumulation in cytoplasm at 20 uM incubated for 4 hrs in presence of FITC-labelled peptide by DAPI staining based inverted phase contrast fluorescence microscope analysis; assay type: ADME, subcellular; details: chlorocebus aethiops, cos-1, 4 h
Summary of the method: (§2)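 Stable GRTH-expressing COS-1 cells grown overnight on coverslips, then given 20 μM FITC-tagged peptide for 4 h. After PBS wash they were fixed in 50% then 100% methanol, 1 min each, and mounted with DAPI. Green signal in cytoplasm and nucleus was viewed by inverted fluorescence microscopy.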

[6] = organism: Mus musculus; assay: Inhibition of GRTH phosphorylation in mouse seminiferous tubule of testis assessed as reduction in pGRTH protein level at 100 uM measured after 16 hrs by western blot analysis; assay type: tissue-based
Summary of the method: (§3)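 Seminiferous tubules from adult mice (90 days old) in medium 199, 4 h, then 100 μM peptide for 16 h. Lysates were blotted with phospho-specific GRTH antibody. pGRTH band normalized to β-actin and compared with untreated tubules; n = 3.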

[7] = Drug uptake in nucleus of African green monkey COS-1 cells assessed as compound accumulation in nucleus at 20 uM incubated for 4 hrs in presence of FITC-labelled peptide by DAPI staining based inverted phase contrast fluorescence microscope analysis; assay type: ADME, subcellular; details: chlorocebus aethiops, cos-1, 4 h; summary of the method: as §2
[8] = tested on: COS-1; assay: Binding affinity to mCherry labelled GRTH (unknown origin) expressed in COS-1 cells assessed as increase in fluorescence intensity of donor peptide FITC in bleached region at 15 uM followed by acceptor photobleaching measured after 16 hrs by inverted microscope based live cell imaging analysis; details: Homo sapiens
Summary of the method: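 COS-1 cells carrying an mCherry-human GRTH fusion, in glass-bottom dishes, exposed to 15 μM FITC-labelled peptide for 16 h, then imaged live. mCherry was excited at 561 nm and FITC at 488 nm (emission 500–550 nm). ROIs were bleached in the acceptor channel at 514 nm, 100% power, 10 iterations. FRET efficiency E% = 100 × (FITC postbleach − FITC prebleach)/FITC postbleach.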

[9] = tested on: COS-1; assay: Inhibition of GRTH phosphorylation (unknown origin) expressed in COS-1 cells assessed as reduction in pGRTH protein level at 100 uM measured after 8 to 16 hrs by western blot analysis; assay type: cell-based; details: Homo sapiens, time 8-16 hrs; summary of the method: as §1
[10] = tested on: COS-1; assay: Inhibition of GRTH phosphorylation (unknown origin) expressed in COS-1 cells assessed as reduction in pGRTH protein level at 100 uM measured after 24 hrs by western blot analysis; assay type: cell-based; details: Homo sapiens; summary of the method: as §1
[11] = tested on: COS-1; assay: Cytotoxicity against African green monkey COS-1 cell assessed as reduction in cell viability incubated for 24 hrs by CellTiter 96 non-radioactive cell proliferation assay; assay type: cell-based; details: Chlorocebus aethiops, COS-1, 24 h
Summary of the method: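 COS-1 cells stably expressing human GRTH, seeded at 0.01 × 10^6/well and left 16 h. Peptides at 10, 50, 100, 250 and 500 μM for 24 h at 37 °C with 5% CO2. Tetrazolium dye was then added for 4 h, reaction stopped, absorbance read at 570 nm. Viability taken as % of control OD; IC50 by linear regression of dose–response.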

[12] = tested on: COS-1; assay: Inhibition of GRTH phosphorylation (unknown origin) expressed in COS-1 cells assessed as reduction in pGRTH protein level measured after 16 hrs by western blot analysis; assay type: cell-based; details: Homo sapiens; summary of the method: as §1
[13] = tested on: COS-1; assay: Inhibition of GRTH phosphorylation (unknown origin) expressed in COS-1 cells assessed as reduction in pGRTH protein level at 100 uM measured after 16 to 24 hrs by western blot analysis; assay type: cell-based; details: Homo sapiens, time 16-24 hrs; summary of the method: as §1
[14] = organism: Mus musculus; assay: Inhibition of GRTH phosphorylation in mouse seminiferous tubule of testis assessed as reduction in pGRTH protein level at 100 uM measured after 16 hrs by western blot analysis relative to control; assay type: tissue-based; summary of the method: as §3

Activity [1] | Drug uptake [3] | Drug uptake [5] | Drug uptake [7] | Structure (SMILES) | inhibition [2] | inhibition [4] | inhibition [6] | Activity [8] | inhibition [9] | inhibition [10] | IC50 [11] | inhibition [12] | inhibition [13] | inhibition [14]
inactive | Active | Active | Active | O=C(O)CC[C@@H]1NC(=O)CNC(=O)[C@H](Cc2ccc3ccccc3c2)NC(=O)[C@H](Cc2ccccc2)NC(=O)COCCOCCNC(=O)[C@H](CCCCNC(=S)Nc2ccc3c(c2)C(=O)OC32c3ccc(O)cc3Oc3cc(O)ccc32)NC(=O)[C@H](CCC(=O)O)NC(=O)[C@H](CCC(=O)O)NC1=O (cyclo([2Nal]GEEEK(FITC)[AEEA]F)) | inactive | inactive | inactive | inactive | – | – | – | – | – | –
– | Active | Not Active | Not Active | N=C(N)NCCC[C@H](NC(=O)CNC(=O)[C@H](Cc1ccc2ccccc2c1)NC(=O)[C@@H](N)Cc1ccccc1)C(=O)N[C@@H](CCCNC(=N)N)C(=O)N[C@@H](CCCNC(=N)N)C(=O)N[C@@H](CCCCNC(=S)Nc1ccc2c(c1)C(=O)OC21c2ccc(O)cc2Oc2cc(O)ccc21)C(=O)NCCOCCOCC(=O)O (H-F[2Nal]GRRRK(FITC)[AEEA]-OH) | – | inactive | inactive | – | – | – | – | – | – | –
– | Active | Active | Active | N=C(N)NCCC[C@@H]1NC(=O)CNC(=O)CNC(=O)CNC(=O)COCCOCCNC(=O)[C@H](CCCCNC(=S)Nc2ccc3c(c2)C(=O)OC32c3ccc(O)cc3Oc3cc(O)ccc32)NC(=O)[C@H](CCCNC(=N)N)NC(=O)[C@H](CCCNC(=N)N)NC1=O (cyclo([AEEA]GGGRRRK(FITC))) | – | inactive | inactive | – | – | – | – | – | – | –
Active | Active | Active | Active | N=C(N)NCCC[C@@H]1NC(=O)CNC(=O)[C@H](Cc2ccc3ccccc3c2)NC(=O)[C@H](Cc2ccccc2)NC(=O)COCCOCCNC(=O)[C@H](CCCCNC(=S)Nc2ccc3c(c2)C(=O)OC32c3ccc(O)cc3Oc3cc(O)ccc32)NC(=O)[C@H](CCCNC(=N)N)NC(=O)[C@H](CCCNC(=N)N)NC1=O (cyclo([2Nal]GRRRK(FITC)[AEEA]F)) | Active | – | – | Active | Active | Active | 312 µM | Dose-Dependent Effect | – | –
– | – | – | – | N=C(N)NCCC[C@@H]1NC(=O)CNC(=O)[C@H](Cc2ccc3ccccc3c2)NC(=O)[C@H](Cc2ccccc2)NC(=O)COCCOCCNC(=O)CNC(=O)[C@H](CCCNC(=N)N)NC(=O)[C@H](CCCNC(=N)N)NC1=O (cyclo([2Nal]GRRRG[AEEA]F)) | – | – | – | – | – | Active | 392 µM | Dose-Dependent Effect | Active | –
Active | Active | Active | Active | N=C(N)NCCC[C@@H]1NC(=O)CNC(=O)[C@H](Cc2ccc3ccccc3c2)NC(=O)[C@H](Cc2ccccc2)NC(=O)COCCOCCNC(=O)[C@@H](CCCCNC(=S)Nc2ccc3c(c2)C(=O)OC32c3ccc(O)cc3Oc3cc(O)ccc32)NC(=O)[C@H](CCCNC(=N)N)NC(=O)[C@H](CCCNC(=N)N)NC1=O (cyclo([2Nal]GRRR[dK](FITC)[AEEA]F)) | Active | – | – | Active | Active | inactive | 333 µM | Dose-Dependent Effect | – | 60%
